Laboratory results taken from ChEMBL document CHEMBL1133633, “Anti-Helicobacter pylori agents. 4. 2-(Substituted guanidino)-4-phenylthiazoles and some structurally rigid derivatives” (2000).
Converted amounts (≈) assume the structure as drawn.

Tests used:
[1] = tested on: Helicobacter pylori; assay: The lowest drug concentration that inhibited macroscopic colonial growth against Helicobacter pylori.; assay type: functional
In short: (§1)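 Agar dilution. Strains were precultured 3 days at 37 °C on Brucella agar with 3% horse serum and 2% starch, then suspended in buffered saline to McFarland No. 1. A 10²-fold dilution was spotted by multipoint replicator onto Brucella agar with 7% lysed horse blood carrying serial 2-fold drug dilutions. Plates were incubated 3 days at 37 °C under 10% CO₂. MIC is the lowest concentration preventing macroscopic colonial growth. Mean and range come from 10 strains: 8001, 8003, 8004, 8007, 8008, 8009, 8011, 9005, FP1530 and FP1532.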

[2] = tested on: Helicobacter pylori; assay: Determined the lowest drug concentration that inhibited macroscopic colonial growth against Helicobacter pylori.; assay type: functional; in short: as §1
[3] = tested on: Clostridioides difficile; assay: Antimicrobial activity was measured against Clostridium difficile organism; Value ranges from 0.1-0.39; assay type: functional
[4] = tested on: Neisseria gonorrhoeae; assay: Antimicrobial activity was measured against Neisseria gonorrhoeae organism; assay type: functional
[5] = tested on: Helicobacter pylori; assay: The lowest drug concentration that inhibited macroscopic colonial growth against Helicobacter pylori; Value ranges from 1.56-25; assay type: functional; in short: as §1
[6] = tested on: Neisseria meningitidis; assay: Antimicrobial activity was measured against Neisseria meningitidis organism.; assay type: functional
[7] = tested on: Clostridium perfringens; assay: Antimicrobial activity was measured against Clostridium perfringens organism; Value ranges from 0.78-3.13; assay type: functional
[8] = tested on: Bacteroides fragilis; assay: Antimicrobial activity was measured against B. fragilis range; Value ranges from 0.39-0.78; assay type: functional
[9] = tested on: Campylobacter jejuni; assay: Antimicrobial activity was measured against Campylobacter jejuni organism; Value ranges from 0.78-100; assay type: functional
[10] = tested on: Helicobacter pylori; assay: The lowest drug concentration that inhibited macroscopic colonial growth against Helicobacter pylori; value ranges from 0.00625-0.05; assay type: functional; in short: as §1
[11] = species on record: Cavia porcellus; assay: Inhibition of histamine stimulated chronotropic response in isolated guinea pig right atrium (1*10e-6 g/mL); assay type: functional, Cardiac atrium
In short: (§2)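 Guinea pig right atrial strip, under 0.3-0.6 g initial tension in Tyrode solution at 30 °C, gassed with 95% O₂-5% CO₂; beating rate recorded by transducer. Histamine hydrochloride (1 × 10^-6 g/mL) raised rate. Test compound (1 × 10^-6 g/mL) was added 30 min after histamine washout. Percent inhibition compares histamine-induced rate increases before and 30 min after dosing.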

[12] = tested on: Rattus norvegicus; assay: Inhibition of histamine stimulated gastric acid secretion in lumen perfused stomach of anesthetized rats (1 mg/kg iv); assay type: functional
In short: (§3)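 Male Sprague-Dawley rats (~250 g), fasted 24 h, anesthetized with urethane 1.25 g/kg ip. The opened stomach was lumen-perfused with saline, and the perfusate was titrated with 25 mM NaOH by autotitrator. Inhibition of histamine-stimulated acid output was measured after 1 mg/kg iv dosing; n = 2.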

[13] = tested on: Helicobacter pylori; assay: The lowest drug concentration that inhibited macroscopic colonial growth against Helicobacter pylori; Value ranges from 12.5-100; assay type: functional; in short: as §1
[14] = tested on: Rattus norvegicus; assay: Inhibition of histamine stimulated gastric acid secretion in lumen perfused stomach of anesthetized rat (1 mg/kg iv); assay type: functional; in short: as §3
[15] = species on record: Cavia porcellus; assay: Inhibition of histamine stimulated chronotropic response in isolated guinea pig right atrium (1x 10e-6 g/mL); assay type: functional, Cardiac atrium; in short: as §2
[16] = tested on: Helicobacter pylori; assay: The lowest drug concentration that inhibited macroscopic colonial growth against Helicobacter pylori; value ranges from 0.2-0.78; assay type: functional; in short: as §1
[17] = tested on: Helicobacter pylori; assay: The lowest drug concentration that inhibited macroscopic colonial growth against Helicobacter pylori;value ranges from 6.25-50; assay type: functional; in short: as §1
[18] = species on record: Cavia porcellus; assay: Inhibition of histamine stimulated chronotropic response in isolated guinea pig right atrium; assay type: functional, Cardiac atrium; in short: as §2
[19] = tested on: Helicobacter pylori; assay: The lowest drug concentration that inhibited macroscopic colonial growth against Helicobacter pylori; Value ranges from 0.1-0.39; assay type: functional; in short: as §1
[20] = tested on: Helicobacter pylori; assay: The lowest drug concentration that inhibited macroscopic colonial growth against Helicobacter pylori; value ranges from 0.39-1.56; assay type: functional; in short: as §1
[21] = tested on: Helicobacter pylori; assay: The lowest drug concentration that inhibited macroscopic colonial growth against Helicobacter pylori; Value ranges from 3.13-12.5; assay type: functional; in short: as §1
[22] = tested on: Helicobacter pylori; assay: The lowest drug concentration that inhibited macroscopic colonial growth against Helicobacter pylori; value ranges from 0.0125-0.1; assay type: functional; in short: as §1
[23] = tested on: Helicobacter pylori; assay: The lowest drug concentration that inhibited macroscopic colonial growth against Helicobacter pylori; value ranges from 0.39-0.78; assay type: functional; in short: as §1
[24] = tested on: Rattus norvegicus; assay: Inhibition of histamine stimulated gastric acid secretion in lumen perfused stomach of anesthetized rats; assay type: functional; in short: as §3
[25] = tested on: Helicobacter pylori; assay: The lowest drug concentration that inhibited macroscopic colonial growth against Helicobacter pylori; Value ranges from 6.25-50; assay type: functional; in short: as §1
[26] = tested on: Helicobacter pylori; assay: The lowest drug concentration that inhibited macroscopic colonial growth against Helicobacter pylori; value ranges from 0.78-6.25; assay type: functional; in short: as §1

Structure (SMILES): CC(=O)Nc1ccc2c(c1)-c1nc(N=C(N)N)sc1CS2
- MIC [1]: > 100 µg/mL

Structure (SMILES): CC[C@H]1OC(=O)[C@H](C)[C@@H](O[C@H]2C[C@@](C)(OC)[C@@H](O)[C@H](C)O2)[C@H](C)[C@@H](O[C@@H]2O[C@H](C)C[C@H](N(C)C)[C@H]2O)[C@](C)(OC)C[C@@H](C)C(=O)[C@H](C)[C@@H](O)[C@]1(C)O [CLARITHROMYCIN]
- MIC [2]: 0.057 µg/mL (≈ 0.0762 µM)

Structure (SMILES): Cc1ncc([N+](=O)[O-])n1CCO [METRONIDAZOLE]
- MIC [3]: 0.2 µg/mL (≈ 1.17 µM)
- MIC [4]: > 100 µg/mL
- MIC [5]: 5.4 µg/mL (≈ 31.6 µM)
- MIC [6]: > 100 µg/mL
- MIC [7]: 1.75 µg/mL (≈ 10.2 µM)
- MIC [8]: 0.59 µg/mL (≈ 3.45 µM)
- MIC [9]: 30 µg/mL (≈ 175 µM)

Structure (SMILES): CC(=O)NCc1cccc(-c2csc(NC(=N)NCc3ccccc3)n2)c1
- MIC [10]: 0.025 µg/mL (≈ 0.0659 µM)
- Inhibition [11]: 77%
- Inhibition [12]: 50%

Structure (SMILES): CC(=O)NCc1ccc2c(c1)-c1nc(N=C(N)N)sc1CCO2
- MIC [13]: 50 µg/mL (≈ 151 µM)

Structure (SMILES): CC(=O)NCc1cccc2c1OCCc1sc(N=C(N)N)nc1-2
- MIC [1]: > 100 µg/mL

Structure (SMILES): CC(=O)NCc1ccc(-c2csc(N=C(N)N)n2)cc1
- MIC [1]: > 100 µg/mL

Structure (SMILES): CC(=O)NCc1cccc(-c2csc(NC(=N)NCCCc3ccccc3)n2)c1
- Inhibition [14]: 57%
- Inhibition [15]: 35%
- MIC [16]: 0.39 µg/mL (≈ 0.957 µM)

Structure (SMILES): COc1ccc(CC/N=C(\N)Nc2nc(-c3cccc(CNC(C)=O)c3)cs2)cc1
- Inhibition [11]: 34%
- MIC [16]: 0.32 µg/mL (≈ 0.756 µM)
- Inhibition [12]: 10%

Structure (SMILES): CC(=O)NCc1cccc(-c2csc(NC(=N)NCCc3c[nH]cn3)n2)c1
- MIC [17]: 27 µg/mL (≈ 70.4 µM)

Structure (SMILES): CCCC/N=C(\N)Nc1nc(-c2cccc(CNC(C)=O)c2)cs1
- Inhibition [18]: 84%
- MIC [19]: 0.22 µg/mL (≈ 0.637 µM)
- Inhibition [12]: 74%

Structure (SMILES): COCCC/N=C(\N)Nc1nc(-c2cccc(CNC(C)=O)c2)cs1
- MIC [20]: 0.96 µg/mL (≈ 2.66 µM)
- Inhibition [11]: 54%
- Inhibition [12]: 87%

Structure (SMILES): CCCC/N=C(\N)Nc1nc2c(s1)CCOc1ccc(CNC(C)=O)cc1-2
- MIC [21]: 7.7 µg/mL (≈ 19.9 µM)

Structure (SMILES): CC(=O)NCc1cccc(-c2csc(NC(=N)NCCc3ccccc3)n2)c1
- MIC [22]: 0.037 µg/mL (≈ 0.094 µM)
- Inhibition [11]: 65%
- Inhibition [12]: 59%

Structure (SMILES): CC(=O)NCc1cccc(-c2csc(NC(=N)NCCc3ccccn3)n2)c1
- Inhibition [11]: 39%
- Inhibition [12]: 14%
- MIC [23]: 0.49 µg/mL (≈ 1.24 µM)

Structure (SMILES): CNC(=C[N+](=O)[O-])NCCSCc1ccc(CN(C)C)o1 [RANITIDINE]
- Inhibition [18]: 44%
- Inhibition [24]: 72%
- MIC [2]: > 1600 µg/mL

Structure (SMILES): CC(=O)NCc1cccc(-c2csc(NC(=N)NCCO)n2)c1
- MIC [25]: 20 µg/mL (≈ 60 µM)

Structure (SMILES): CC(=O)NCc1cccc(-c2csc(NC(=N)NCCOCc3ccccc3)n2)c1
- MIC [26]: 2.5 µg/mL (≈ 5.9 µM)

Structure (SMILES): CCCC/N=C(\N)Nc1nc2c(s1)CSc1ccc(CNC(C)=O)cc1-2
- MIC [25]: 22 µg/mL (≈ 56.5 µM)
